Our source for the Activity values is ChEMBL document CHEMBL4619802, “Discovery and Characterization of Pure RhlR Antagonists against Pseudomonas aeruginosa Infections” (J Med Chem, 2020).

Structures are written as SMILES.

Assay [1] concerns the target T1, HTH-type quorum-sensing regulator RhlR (Pseudomonas aeruginosa (strain ATCC 15692 / PAO1 / 1C / PRS 101 / LMG12228)) (UniProt P54292).
T1 sequence (whole entry): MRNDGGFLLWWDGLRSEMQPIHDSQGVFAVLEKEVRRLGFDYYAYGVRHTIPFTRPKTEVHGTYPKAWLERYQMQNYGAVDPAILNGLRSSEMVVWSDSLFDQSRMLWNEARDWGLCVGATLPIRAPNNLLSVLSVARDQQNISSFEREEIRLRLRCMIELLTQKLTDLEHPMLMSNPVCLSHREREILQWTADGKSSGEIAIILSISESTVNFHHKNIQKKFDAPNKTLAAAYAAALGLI
The assay can be described thus: Antagonist activity at Pseudomonas aeruginosa RhlR expressed in Escherichia coli DH5alpha assessed as relative protein activity at 100 uM incubated for 1.5 hrs in presence of N-butyryl-L-homoserine lactone by luminescence reporter gene assay relative to control. The arrangement: scale not given: the % may be the effect or the level left. In outline: (§1)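 E. coli DH5α sdiA mutant carrying RhlR and rhlA::lacZ plasmids, at OD595 0.3 in LB. Compound given with BHL (10 µM per footnote) and 0.4% arabinose, 37 °C for 1.5 h.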

The target in assay [2] is T1, HTH-type quorum-sensing regulator RhlR (Pseudomonas aeruginosa (strain ATCC 15692 / PAO1 / 1C / PRS 101 / LMG12228)). The assay can be described thus: Modulation of RhlR in Pseudomonas aeruginosa assessed as biofilm formation at 100 uM incubated for 24 hrs under static condition by crystal violet staining based assay relative to control.
For assay [3] the target is unchanged. The assay can be described thus: Agonist activity at Pseudomonas aeruginosa RhlR expressed in Escherichia coli DH5alpha assessed as relative protein activity at 1000 uM incubated for 1.5 hrs by luminescence reporter gene assay relative to control.
For assay [4] the target is unchanged. The assay can be described thus: Modulation of RhlR in Pseudomonas aeruginosa assessed as biofilm formation at 10 uM incubated for 24 hrs under static condition by crystal violet staining based assay relative to control.
The subject of assay [5] is Pseudomonas aeruginosa. The assay can be described thus: Antibacterial activity against Pseudomonas aeruginosa assessed as bacterial growth at 100 uM incubated for 24 hrs relative to control. Format: functional. In outline: (§2)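 P. aeruginosa overnight culture (OD595 1.0) diluted 1:20 in AB medium (pH 7.5, 1% glucose, casamino acids, arginine) with compound, in borosilicate bottles, 37 °C for 24 h without shaking. Growth taken as OD595 of the suspended culture. Attached cells washed twice with PBS, stained with 0.1% crystal violet for 10 min, dye eluted in ethanol and read at 545 nm.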

Assay [6] relates to Pseudomonas aeruginosa. Briefly: Antibacterial activity against Pseudomonas aeruginosa assessed as bacterial growth at 10 uM incubated for 24 hrs relative to control. It is filed as functional. In a few lines:
as §2

Assay [7] has as its target T1, HTH-type quorum-sensing regulator RhlR (Pseudomonas aeruginosa (strain ATCC 15692 / PAO1 / 1C / PRS 101 / LMG12228)). The assay can be described thus: Antagonist activity at Pseudomonas aeruginosa RhlR expressed in Escherichia coli DH5alpha assessed as relative protein activity at 10 uM incubated for 1.5 hrs in presence of N-butyryl-L-homoserine lactone by luminescence reporter gene assay relative to control. The arrangement: scale not given: the % may be the effect or the level left. In a few lines:
as §1
In general terms: A reporter such as luciferase makes a cellular process visible.

The target is the same in assay [8]. Briefly: Antagonist activity at RhlR in Pseudomonas aeruginosa assessed as rhamnolipid production at 10 uM incubated for 24 hrs by Orcinol staining based assay relative to control. The arrangement: scale not given: the % may be the effect or the level left.
The target is the same in assay [9]. The assay can be described thus: Antagonist activity at RhlR in Pseudomonas aeruginosa assessed as rhamnolipid production at 100 uM incubated for 24 hrs by Orcinol staining based assay relative to control. Set-up: scale not given: the % may be the effect or the level left.
For assay [10] the target is unchanged. Briefly: Agonist activity at Pseudomonas aeruginosa RhlR expressed in Escherichia coli DH5alpha assessed as relative protein activity at 100 uM incubated for 1.5 hrs by luminescence reporter gene assay relative to control.

In the case of `CCCCCC(=O)C#Cc1ccc(F)c(F)c1`, the Activity in assay [1] amounted to 17%; in assay [2] it was 56%; in assay [3], 5%; in assay [4], 71%; with Pseudomonas aeruginosa [5] it was 88%; in the assay with Pseudomonas aeruginosa [6], 100%. Also, the Activity worked out at 39% in assay [7], 60% in assay [8], 58% in assay [9] and 3% in [10].
With `CCCCC(=O)C#Cc1ccc(F)c(F)c1`, the Activity in [1] is 16%; in [2] it was 55%; in assay [3] it was 6%; in assay [4] it was 75%; with Pseudomonas aeruginosa [5], 89%; in the assay on Pseudomonas aeruginosa [6], 100%. The Activity in [7] came out at 29%; in assay [8], 59%; in [9], 49%; in assay [10], 4%.
Take `CCCC(O)CC(=O)/C=C/c1cccc(OC)c1` (stereo not given): the Activity in assay [1] came out at 94%; in assay [2] it was 73%; in assay [3], 4%; in assay [4], 88%; with Pseudomonas aeruginosa [5] it was 95%; with Pseudomonas aeruginosa [6], 96%. Moreover, the Activity in assay [7] was 89%; in [8], 91%; in [9] it was 83%; in assay [10] it was 2%.
For `CCCC(O)CC(=O)/C=C/c1ccc(O)c(O)c1` (stereo not given), the Activity in assay [1] is 43%; in [2], 72%; in assay [3] it was 5%; in assay [4] it was 84%; in the assay on Pseudomonas aeruginosa [5], 104%; with Pseudomonas aeruginosa [6], 99%. Besides, the Activity in assay [7] is 60%; in [8], 56%; in assay [9], 50%; in assay [10] it was 3%.
For `CCCC(O)CC(=O)/C=C/c1ccc(O)c(OC)c1` (stereo not given), the Activity in assay [1] turned out to be 65%; in assay [2], 65%; in assay [3], 5%; in assay [4], 82%; in the assay with Pseudomonas aeruginosa [5] it was 95%; in the assay on Pseudomonas aeruginosa [6], 102%. Also, the Activity in assay [7] is 73%; in [8], 73%; in [9], 57%; in [10], 4%.
Regarding `CCCC(O)C#Cc1ccc(F)c(F)c1` (racemic), the Activity was 32% in assay [1]; 60% in assay [2]; 5% in [3]; 73% in [4]; 104% in the assay with Pseudomonas aeruginosa [5]; 100% in the assay with Pseudomonas aeruginosa [6]. For the same compound, the Activity amounted to 45% in [7], 73% in assay [8], 49% in assay [9] and 3% in assay [10].
With `CCC[C@@H](O)C#Cc1ccc(F)c(F)c1`, the Activity in assay [1] was found to be 25%; in assay [2], 60%; in assay [3], 5%; in [4] it was 74%; in the assay on Pseudomonas aeruginosa [5], 102%; in the assay with Pseudomonas aeruginosa [6], 98%. For the same compound, the Activity stood at 45% in assay [7], 60% in [8], 48% in [9] and 3% in assay [10].
`CCC[C@H](O)C#Cc1ccc(F)c(F)c1`: the Activity in [1] turned out to be 38%; in [2], 64%; in [3], 5%; in assay [4], 79%; in the assay with Pseudomonas aeruginosa [5] it was 99%; with Pseudomonas aeruginosa [6], 98%. The Activity in assay [7] was found to be 59%; in [8], 59%; in assay [9] it was 52%; in assay [10] it was 3%.
